# An excerpt weighted towards active compounds, which were near 4.9% of everything screened.
# STAT1 act – STAT1 signaling activation; NIH 3T3 STAT1-luciferase reporter, IFN-gamma, luminescence; 100% = IFN-gamma alone, no compound; activation (% of control), % at 5.5 µM; 200,000 compounds, 2.6% hits;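 active = activation above the screen-wide mean activation plus 3 SD, cut at about 130% in these data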;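 note: raw ratio to IFN-gamma control signal so 100% means no change and 0% no light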
# APP 5'UTR act – activates APP 5'UTR luciferase reporter; SH-SY5Y APP 5'UTR luciferase reporter, luminescence; zero percent = DMSO vehicle wells; activation, % at 2 µM; 190,000 compounds, 1% hits;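 active = activation above a set limit, based on mean plus 3 SD of controls, cut at about 140% in these data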
# NF-kB expr up – raises NF-kB expression in human neuronal cells | NF-kB reporter expression; stronger effect = higher value | fold change at 12.5 µM | 190,000 compounds, 1.6% hits | AID 1239; in the data active = fold change above about 3.3
# STAT3 activator – STAT3 signaling activation. activation (% of control), % at 5.6 µM. AID 871. 190,000 compounds, 0.91% hits. U3A cells, IL-6 STAT3-luciferase reporter, luminescence; 100% = signal with IL-6 EC80 alone;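 active = activation above the screen-wide mean of compound activation plus 3 SD, cut at about 130% in these data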;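 note: 0% = background luminescence of wells with medium and substrate only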
#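 Material: human U3A cells carrying STAT3-luciferase construct. Measured by: reporter luminescence signal. Timing: compound 1 h, then IL-6 6 h at 37 °C.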
# STAT1 inh – STAT1 signaling inhibition | NIH 3T3 STAT1-luciferase reporter, IFN-gamma, luminescence | inhibition, % at 5.5 µM | 200,000 compounds, 0.35% hits | AID 920;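 active = inhibition above a set limit, the mean inhibition across all tested compounds plus 3 SD, cut at about 34% in these data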;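 note: 0% = IFN-gamma with DMSO and 100% = IFN-gamma with 300 µM nifuroxazide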
# STAT3 blocker – reduces IL-6 driven STAT3 reporter signal; inhibition, % at 5.5 µM; AID 862; 190,000 compounds, 0.89% hits; U3A cells, IL-6 STAT3-luciferase reporter, luminescence; host cell line lacks STAT1;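 active = inhibition above the mean inhibition across all screened compounds plus 3 SD, cut at about 44% in these data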;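 note: 0% = DMSO only wells and 100% = 100 µM nifuroxazide control wells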
# Starred values were filed as active, the others as inactive.
SMILES,STAT1 act,APP 5'UTR act,NF-kB expr up,STAT3 activator,STAT1 inh,STAT3 blocker
O=C(NCCCN1CCOCC1)c1ccc(Cl)s1,103,3,1.2,100,-3,6
O=C(Nc1nnc(-c2cccs2)s1)c1cccc(F)c1,134*,93,2.4,106,-39,-5
O=c1c(-c2ccc(Cl)cc2)cnc2n1CCS2,112,39,1.6,97,-15,10
CCN(CC)c1ccc(NC(=O)COC(=O)/C=C/c2nc3ccccc3s2)cc1,102,-10,0.9,102,-2,-8
O=C(O)CSCC(=O)Nc1ccc(C2CCCCC2)cc1,52,-67,0.19,23,52*,93*
COc1ccc(C2C(C(=O)NCc3ccccn3)CCC(=O)N2c2cc(OC)c(OC)c(OC)c2)cc1 (configuration not stated),99,5,1.1,102,1,-1
Cn1c(-c2ccccc2)cc2c3no[n+]([O-])c3ccc21,130*,0,1.5,103,-34,6
CC(C)CNc1nc(SCC(=O)Nc2ccccc2)nc(N2CCOCC2)n1,94,17,0.96,96,5,6
Nc1ccc(Nc2nc(-c3ccncc3)cs2)cc1,112,40,1.6,91,-13,13
COc1cccc(Nc2nc(N)nc(-c3oc4ccccc4c3C)n2)c1,134*,-76,1.3,123,-38,-24
CC1=C/C(=N\OS(=O)(=O)c2ccccc2)C(C(C)C)=CC1=O,99,-96,5.9*,94,1,12
CCC(=O)Nc1ccc2c(c1)ncn2C,107,-8,1,108,-7,-6
COC(=O)N/N=C(/c1ccccc1)C1CCCCC1,96,5,5.6*,99,3,3
CCc1ccc(NC(=O)c2noc3c2CCC3)cc1,104,144*,3.4*,108,-5,-2
COc1cccc(-c2nn(-c3ccccc3)cc2CNC(C)Cn2cncn2)c1 (configuration not stated),99,-3,0.92,81,0,26
Clc1cccc(Cl)c1/C=C/c1nc2ccccc2[nH]1,143*,164*,7.2*,128,-47,-23
Cc1cccc(N2C(=O)CC(SC(=Nc3ccccc3)Nc3ccccc3)C2=O)c1 (configuration not stated),95,-5,0.69,111,6,-8
CC(=O)Nc1ccc(Nc2ncnc3c2cnn3-c2cccc(C)c2)cc1,144*,32,1.3,97,-48,6
CCn1c(C)nc2cc(C(=O)N/N=C/c3ccccc3C)ccc21,143*,96,3.9*,86,-45,18
CCOc1ccc(-c2ccc(SCc3ccccn3)nn2)cc1,129*,49,1.1,85,-33,26
Cc1csc(SCc2nnc(-c3ccc(Cl)cc3)o2)n1,116,95,3.7*,106,-17,-11
c1ccc(-n2ncc3c2ncn2cnnc32)cc1,99,-3,0.98,95,1,14
COc1ccc(NC(=S)NNC(=O)CNc2ccc(Cl)cc2)cc1,113,-4,1,107,-17,-8
COC(=O)[C@@H]1CC[C@H](C)[C@@H](c2ccc(C)cc2)N1C(=O)c1ccc(/C=N/OCC[C@@H]2C=C[C@H](OC(C)=O)[C@@H](COC(C)=O)O2)cc1,104,8,0.88,102,-4,-5
CCn1c(NC(C)=O)nc2ccccc21,101,12,1.1,101,2,0
SMILES,STAT1 act,APP 5'UTR act,NF-kB expr up,STAT3 activator,STAT1 inh,STAT3 blocker
CCn1c(C)nc2cc(-c3nc4n(n3)Cc3ccccc3-4)ccc21,10,-85,0.19,7,96*,115*
O=C(NCc1ccco1)C(c1ccc(F)cc1)N(C(=O)Cc1cccs1)c1cccnc1 (configuration not stated),99,-11,0.92,113,0,-9
O=C(CSc1nnc(-c2ccc(O)cc2)n1Cc1ccco1)c1cccs1,95,8,1,88,5,20
O=c1cc(-c2ccccc2F)oc2ccccc12,135*,64,2.3,101,-38,2
CCSc1nnc(NC(=O)C(C)Sc2nc3ccccc3[nH]2)s1 (configuration not stated),98,13,0.97,100,2,-2
Cc1ccsc1/C=N/Nc1cccc(C(=O)O)c1,18,-42,14*,61,89*,49*
O=C(NCCC1=CCCCC1)c1cnc2n(c1=O)CCS2,133*,45,1.5,107,-32,-5

# Source: PubChem (several laboratories)
